What was measured:
Cannabinoid receptor 2 = Cannabinoid receptor 2 (Mus musculus, UniProt P47936); assay: Binding affinity towards Cannabinoid receptor 2 from mouse spleen membranes using 0.8 nM [3H]CP-55940 as radioligand; format: tissue-based
Method in brief: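 Mouse spleen membranes, no PMSF pretreatment (amidase absent). Each well held ~30 μg membrane in TME (25 mM Tris-HCl, 5 mM MgCl2, 1 mM EDTA, pH 7.4) with 0.1% fatty acid-free BSA, 0.8 nM [3H]CP-55,940 and varied analogue concentrations, 1 h. Bound ligand was collected on GF/C filters and counted by scintillation.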

Cannabinoid receptor 1 [1] = target: T1, Cannabinoid receptor 1 (Rattus norvegicus, UniProt P20272); assay: Binding affinity towards cannabinoid receptor 1 from rat forebrain membranes in the presence of phenylmethanesulfonylfluoride (PMSF) using 0.8 nM [3H]CP-55940 as radioligand; parameters: species or system Membrane
Cannabinoid receptor 1 [2] = target: T1, Cannabinoid receptor 1; assay: Binding affinity towards cannabinoid receptor 1 from rat forebrain membranes in the absence of phenylmethanesulfonylfluoride (PMSF) using 0.8 nM [3H]CP-55940 as radioligand; parameters: species or system Membrane
Method in brief: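 Rat forebrain membranes were used without PMSF treatment. Bound ligand was separated by filtration and counted by scintillation. IC50 from nonlinear regression was converted to Ki by Cheng–Prusoff.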

Rattus norvegicus [3] = organism: Rattus norvegicus; assay: Effective concentration required for stimulation of [35S]GTP-gamma-S, binding in rat microsomal membranes expressed as log EC50; format: functional
Method in brief: (§1)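 Rat brain membranes (cerebellum removed) were sucrose-gradient purified. Membrane (40–50 μg protein) was incubated 1 h at 30 °C in 10 mM Tris, 100 mM NaCl, 5 mM MgCl2, 0.1% BSA with GDP, [35S]GTPγS and eight analogue concentrations. Nonspecific binding was defined with 10 μM GTPγS, and buffer alone set the baseline. Bound label was collected on GF/B filters and counted. Two experiments were run, each point in […].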

Rattus norvegicus [4] = organism: Rattus norvegicus; assay: Effective concentration required for stimulation of [35S]GTP-gamma-S, binding in rat microsomal membranes; format: functional; method in brief: as §1
Rattus norvegicus [5] = organism: Rattus norvegicus; assay: Maximal stimulation of [35S]GTP-gamma-S, binding in rat microsomal membranes expressed as Emax; format: functional; method in brief: as §1

T1 sequence (P20272 whole entry): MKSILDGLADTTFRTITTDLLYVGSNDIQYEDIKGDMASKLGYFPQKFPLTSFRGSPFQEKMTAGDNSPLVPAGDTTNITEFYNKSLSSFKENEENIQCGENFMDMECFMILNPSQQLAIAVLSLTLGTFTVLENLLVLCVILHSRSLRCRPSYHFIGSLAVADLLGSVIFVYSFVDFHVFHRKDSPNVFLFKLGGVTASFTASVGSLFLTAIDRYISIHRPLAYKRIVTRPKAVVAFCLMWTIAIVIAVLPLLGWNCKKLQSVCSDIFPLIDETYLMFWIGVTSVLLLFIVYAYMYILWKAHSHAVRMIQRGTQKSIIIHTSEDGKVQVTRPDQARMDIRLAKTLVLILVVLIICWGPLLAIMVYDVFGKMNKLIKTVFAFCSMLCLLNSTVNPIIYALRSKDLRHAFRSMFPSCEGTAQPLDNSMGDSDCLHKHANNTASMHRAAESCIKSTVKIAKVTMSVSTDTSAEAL
Cannabinoid receptor 2, sequence (P47936 whole entry): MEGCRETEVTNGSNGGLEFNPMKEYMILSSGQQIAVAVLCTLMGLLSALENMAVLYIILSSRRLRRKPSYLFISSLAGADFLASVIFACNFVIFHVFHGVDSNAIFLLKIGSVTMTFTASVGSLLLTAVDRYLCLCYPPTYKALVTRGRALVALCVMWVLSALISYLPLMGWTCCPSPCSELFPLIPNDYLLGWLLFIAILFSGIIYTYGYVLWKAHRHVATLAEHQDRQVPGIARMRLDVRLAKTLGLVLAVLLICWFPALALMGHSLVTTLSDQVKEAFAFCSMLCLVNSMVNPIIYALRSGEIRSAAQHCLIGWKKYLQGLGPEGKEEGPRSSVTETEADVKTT

Row | SMILES | Ki (Cannabinoid receptor 2) [µM] | Ki (Cannabinoid receptor 1 [1]) [µM] | Ki (Cannabinoid receptor 1 [2]) [µM] | EC50 (Rattus norvegicus [3]) [µM] | EC50 (Rattus norvegicus [4]) [µM] | Emax (Rattus norvegicus [5]) [%]
1 | CCCCC/C=C\C/C=C\C/C=C\C/C=C\CCCC(=O)N[C@@H](C)CC | 3.2 | 0.287 | – | – | – | –
2 | CCCCC/C=C\C/C=C\C/C=C\C/C=C\CCCC(=O)NC(C)(C)C | 1.14 | 0.0512 | 0.105 | – | – | –
3 | CCCCC/C=C\C/C=C\C/C=C\C/C=C\CCCCNC(=O)COC(C)=O | > 10 | – | 0.419 | – | – | –
4 | C#CCNC(=O)CCC/C=C\C/C=C\C/C=C\C/C=C\CCCCC | 0.29 | 0.0108 | 4.9 | 20000 | 0.1 | 143
5 | CCCCC/C=C\C/C=C\C/C=C\C/C=C\CCCC(=O)NCC(F)(F)F | 0.718 | 0.0362 | 2.38 | – | – | –
6 | CCCCCCCC/C=C\CCCCCCCC(=O)NCCO [OLEOYLETHANOLAMIDE] | 31 | – | 44 | – | – | –
7 | CCCCCCCC/C=C\CCCCCCCC(=O)N[C@H](C)CO | 26 | 19 | 33 | – | – | –
8 | CCCCC/C=C\C/C=C\C/C=C\C/C=C\CCCC(=O)NCCF | 0.908 | 0.0267 | 4.64 | – | – | –
9 | CCCCCCC(C)(C)c1ccc([C@@H]2C[C@H](O)CC[C@H]2CCCO)c(O)c1 [CP-55940] | – | – | – | 20000 | 0.1 | 145
10 | CCCCC/C=C\C/C=C\CCCCCCCC(=O)N[C@H](C)CO | 21 | 21 | 21 | – | – | –
11 | CCCCC/C=C\C/C=C\CCCCCCCC(=O)NCCO [LINOLEOYLETHANOLAMIDE] | 25 | – | – | – | – | –
12 | CCCCC/C=C\C/C=C\C/C=C\C/C=C\CCCC(=O)NCC(C)C | 0.84 | 0.0902 | 0.0981 | – | – | –
13 | CCCCC/C=C\C/C=C\C/C=C\C/C=C\CCCC(=O)NC(C)CC (stereo not drawn) | 2.2 | 0.0832 | 0.158 | – | – | –
14 | CCCCCCCC/C=C\CCCCCCCC1=NCCO1 | 31 | – | 14 | – | – | –
15 | CCCCC/C=C\C/C=C\C/C=C\C/C=C\CCCC(=O)N[C@@H](C)CO | 8.22 | – | – | – | – | –
16 | Cc1c(C(=O)c2cccc3ccccc23)c2cccc3c2n1[C@H](CN1CCOCC1)CO3 [WIN-552122] | – | – | – | – | 0.18 | 150
17 | CCCCC/C=C\C/C=C\C/C=C\C/C=C\CCCC(=O)N[C@H](C)CO [METHANANDAMIDE] | 0.868 | – | – | – | 0.33 | 148
18 | CCCCC/C=C\C/C=C\C/C=C\C/C=C\CCCC(=O)N[C@H](C)CC | 1.33 | 0.0736 | 0.143 | – | – | –
19 | C=CCNC(=O)CCC/C=C\C/C=C\C/C=C\C/C=C\CCCCC | 0.226 | 0.00991 | 2.98 | – | – | –
20 | CCCCC/C=C\C/C=C\C/C=C\C/C=C\CCCC(=O)NC[C@H](C)O | 0.771 | 0.0356 | 0.11 | – | – | –
21 | CCCCC/C=C\C/C=C\CCCCCCCC1=NCCO1 | 20 | – | – | – | – | –
22 | CCCCC/C=C\C/C=C\C/C=C\C/C=C\CCCC(=O)NCCCl | 0.195 | 0.00529 | 3.4 | – | 0.42 | 162
23 | CCCCC/C=C\C/C=C\C/C=C\C/C=C\CCCC(=O)NC[C@@H](C)O | 1.79 | 0.13 | 0.63 | – | – | –
24 | CCCCC/C=C\C/C=C\C/C=C\C/C=C\CCCC1=N[C@H](C)CO1 | 6800 | – | 0.679 | – | – | –
25 | CCCCC/C=C\C/C=C\C/C=C\C/C=C\CCCC(=O)NCCCCl | 0.193 | 0.0256 | 0.387 | – | – | –

Source: ChEMBL document CHEMBL1131442 (J Med Chem, 1998)
